NPY-Y1 antag – blocks the human neuropeptide Y Y1 receptor | AID 1040 | HEK293-CNG Y1 cells, membrane potential fluorescence; NPY at EC95, then isoproterenol | hit rate 1% among 200,000 | P25929 | inhibition, % at 3.6 µM;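 active = inhibition above the campaign mean inhibition of all tested compounds plus 3 SD, cut at about 20% in these data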;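 also: 0% = DMSO wells given NPY plus isoproterenol and 100% = isoproterenol alone without NPY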
Target sequence (P25929 whole entry, looked up): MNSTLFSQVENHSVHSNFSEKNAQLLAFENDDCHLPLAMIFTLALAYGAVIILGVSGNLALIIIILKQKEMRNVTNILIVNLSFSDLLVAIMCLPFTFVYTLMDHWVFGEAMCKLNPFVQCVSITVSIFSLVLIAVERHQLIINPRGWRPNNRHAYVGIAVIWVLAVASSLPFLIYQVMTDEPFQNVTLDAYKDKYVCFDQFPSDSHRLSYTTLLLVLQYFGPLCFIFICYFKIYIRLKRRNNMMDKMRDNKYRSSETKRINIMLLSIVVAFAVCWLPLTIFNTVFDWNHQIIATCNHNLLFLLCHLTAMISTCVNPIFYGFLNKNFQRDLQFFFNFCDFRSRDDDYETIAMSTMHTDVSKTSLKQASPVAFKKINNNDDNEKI
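Benchmarks – high control isoproterenol alone, low control NPY with isoproterenol · Material – HEK293 Y1/CNG channel cell line · Times – dye 3 h, compound 60 min room temperature, stimulation 45 min · Probe or stimulus – NPY (25 nM), isoproterenol (1 µM), Ro 20-1724 (25 µM) · Evaluation – % inhibition of NPY effect · Signal – fluorescence, membrane potential probe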
NPY Y2 blocker – blocks the human neuropeptide Y Y2 receptor. P49146. inhibition, % at 2.7 µM. NPY-Y2 expressing cells, antagonist mode. hit rate 0.99% among 140,000; in the data active = inhibition above about 17%;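 also: 0% = vehicle with agonist challenge and 100% = reference antagonist with challenge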
S1P4 agonist – human S1P4 receptor agonism; O95977; S1P4-expressing cell line, agonist reporter assay; activation, % at 4.98 µM; hit rate 0.35% among 220,000; AID 1509; in the data active = activation above about 11%;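 also: 0% = DMSO vehicle and 100% = reference agonist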
NPY2 pot ag – potentiates or activates human NPY-Y2 receptor. activation, % at 3.6 µM. cells expressing NPY-Y2, potentiator/agonist read-out. P49146. hit rate 0.45% among 220,000; in the data active = activation above about 27%;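 also: cells stimulated with NPY near EC25 plus isoproterenol at EC100; 0% = vehicle plus submaximal agonist and 100% = vehicle plus saturating agonist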
S1P4 antagonist – blocks the human S1P4 receptor; O95977; S1P4-expressing cells, antagonist mode, reporter read-out; inhibition, % at 4.98 µM; hit rate 0.26% among 220,000; in the data active = inhibition above about 29%;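 also: 0% = wells stimulated with agonist and 100% = vehicle wells without agonist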
NPY-Y1 PAM-ag – potentiators or agonists of human neuropeptide Y receptor Y1. P25929. NPY-Y1 expressing cells, potentiator/agonist activation. activation, % at 3.6 µM. hit rate 0.37% among 220,000; in the data active = activation above about 33%, passing the limit was not always enough;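 also: cells stimulated with NPY at EC10 then isoproterenol at EC100; 0% = low agonist plus stimulus and 100% = saturating agonist plus stimulus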
Numbers without * were called inactive; · = no result given. Only some compounds are listed: those with a hit (about 2.4% of all), similar ones and a draw of the others.

SMILES	NPY-Y1 antag	NPY Y2 blocker	S1P4 agonist	NPY2 pot ag	S1P4 antagonist	NPY-Y1 PAM-ag
Cc1ccc(N(CC(=O)N/N=C/c2cc(C)n(-c3ccccc3)c2C)S(C)(=O)=O)c(C)c1	4	-1	0	2	-27	-9
Oc1ccc(N=Nc2c(O)ccc3ccccc23)cc1	-19	-9	0	82*	-11	87*
COC(=O)Nc1ccc(=O)n(Cc2c(Cl)cccc2Cl)c1	6	1	-1	-5	-1	21
COC(=O)CSc1nc2[nH]ncc2c(=O)[nH]1	-1	·	0	0	5	9
CS(=O)(=O)N(CC(=O)Nc1ccccc1C(=O)N1CCCC1)c1ccc2c(c1)OCO2	5	·	1	-10	6	-8
Cc1cccc(NC(=O)c2cc(-c3ccc(C)s3)nc3ccccc23)n1	28*	23*	0	-87	-2	-117
CC1CC(C)CN(c2ncc3c(n2)CC(c2ccccc2)CC3=O)C1 (configuration not stated)	31*	24*	2	-11	9	-14
CCN(CC)CCn1c(NCc2nc3ccccc3n2Cc2ccccc2)nc2ccccc21	22*	19*	-2	-1	-4	-46
c1ccc(-c2c[n+]3c(n2-c2ccccc2)CCC3)cc1	·	·	0	4	-4	9
CNc1ccc(C(O)(C(F)(F)F)C(F)(F)F)cc1C(O)(C(F)(F)F)C(F)(F)F	-10	0	-2	58*	16	46*
CC#CC[N+](C)(C)CCCCCCCCCCCC	13	6	0	-10	-8	-5
CCOc1ccc(NCc2cc3c(C(C)(C)C)nn(-c4ccccc4)c3[nH]c2=O)cc1	-11	-2	1	35*	-4	56*
c1ccc(-c2nc(-n3nc4ccccc4n3)nc3ccccc23)cc1	-2	27*	-1	-30	0	-18
COc1ccc(C2C(C(=O)NCc3ccccn3)CCC(=O)N2c2cc(OC)c(OC)c(OC)c2)cc1 (configuration not stated)	8	·	1	10	-3	-10
COc1ccccc1C(=O)N(NC(=O)Oc1ccccc1)C(C)(C)C	-2	1	0	-7	-10	-8
Nc1nc(-c2ccccc2)c(N=Nc2ccccc2Cl)s1	-27	-14	3	79*	-11	95*
Cc1ccccc1NC(=O)CSc1nc(N)c2c3c(sc2n1)CSC(C)(C)C3	32*	47*	0	-23	-1	-60
CC(=O)Oc1ccc(C(c2ccc(OC(C)=O)cc2)c2ccccn2)cc1	102*	108*	3	-28	20	-125
Cc1nn(CCCC(=O)N2CCN(c3ccc(F)cc3)CC2)c(C)c1[N+](=O)[O-]	0	·	1	-1	-18	7
COc1ccc(-c2cc(C(F)(F)F)n3ncc(C(=O)O)c3n2)cc1OC	-3	4	1	21	0	-7
CCOC(=O)c1c(C)n(C)c2ccc(O)c(CN3CCN(C)CC3)c12	5	4	1	-2	-4	-13
CCOC(=O)c1sc(=S)n(CC)c1NC(=O)c1ccccc1	·	·	3	-3	-14	6
CC1CCN(C(=O)C2c3ccccc3C(=O)N3CCc4ccccc4C23)CC1 (configuration not stated)	14	17	-2	-3	-18	-17
CCOc1ccc2cc(S(=O)(=O)n3ccnc3C)ccc2c1	9	5	0	-17	-7	0
C/C(=N\NC(=O)c1nn(C)cc1Br)c1cccc(NC(=O)C(C)(C)C)c1	-8	1	-1	41*	-18	103*
SMILES	NPY-Y1 antag	NPY Y2 blocker	S1P4 agonist	NPY2 pot ag	S1P4 antagonist	NPY-Y1 PAM-ag
O=C(COC(=O)c1n[nH]c2ccccc12)NC(=O)NCc1ccco1	0	3	0	-1	-20	28
Cc1ccc(CNC(=O)/C=C/c2ccccc2Cl)cc1	31*	12	-1	-14	9	-25
CC(C)CCNC(=O)Cn1c(NCCC(C)C)nc2c1c(=O)n(C)c(=O)n2C	60*	1	0	4	-17	-12
Cc1nc(NS(=O)(=O)c2ccc(Br)cc2)c2c3c(sc2n1)CCC3	0	2	0	-2	-13	-10
CCC(C)[C@H](NC(=O)Nc1ccc(C)cc1C)C(=O)O (some centres not stated)	·	·	0	-11	6	28
Cc1cccc(C)c1NC(=O)C[N+](C)(C)CC(O)COc1cccc2ccccc12 (configuration not stated)	-10	·	-1	66*	-10	98*
Cn1c(-c2ccc(F)cc2)cnc1NCc1cc2c(cc1[N+](=O)[O-])OCO2	7	6	-1	9	-22	0
CCC(=O)Nc1ccccc1C(=O)OC(c1ccccc1)c1ccccc1	27*	24*	1	-4	-19	-24
COc1ccc(-c2c3c(=O)n(C)c(=O)n(C)c3cn2-c2cc(OC)ccc2OC)cc1	21*	13	0	-25	-1	-22
COc1ccc(C(=O)NCC(O)COc2ccc(C(C)(C)C)cc2)cc1[N+](=O)[O-] (configuration not stated)	-4	-3	1	11	-22	9
O=C(CSc1ncnc2scc(-c3ccc(Cl)cc3)c12)NCc1ccc2c(c1)OCO2	6	2	2	-1	-19	-13
c1ccc(Nc2nc(-c3ccncc3)cs2)cc1	-17	-11	1	44*	11	58*
CS(=O)(=O)N(Cc1ccccc1)c1ccccc1C(=O)N1CCN(c2ccccc2)CC1	0	0	-1	7	-16	3
CN(C)CCCN(C(=O)c1sc2ccccc2c1Cl)c1nc2c(F)cccc2s1	20*	18*	1	-20	-6	-39
O=C(Cn1nnc2ccccc21)Nc1ccc(Cl)cn1	5	·	1	18	-4	-5
O=c1[nH][nH]c(C(F)(F)F)c1/C=N/N1CCOCC1	1	·	1	-4	-17	9
CN(C)S(=O)(=O)c1ccc(NC=O)cc1	-1	·	0	-10	-5	-6
Cc1ccc(NC(=O)CN(C)CC(=O)Nc2ccccc2Oc2ccccc2)cc1	10	·	-1	-9	-22	0
CC(C)(CO)NCC(O)Cn1cc(C=O)c2ccccc21 (configuration not stated)	3	·	-1	-7	-12	-33
CCN(CC)C(=O)C(C)N(C#N)c1nc(C)cc(C)n1 (configuration not stated)	-12	0	-1	105*	-7	114*
CCOC(=O)N1CCC(n2c(SCC(=O)NCCC3=CCCCC3)nc3ccccc3c2=O)CC1	36*	19*	1	-39	6	-33
COc1ccc(-c2noc(COc3ccc4c(c3)OCO4)n2)cc1OC	26*	12	1	-23	-5	-23
